Measurements published in publication PMC12166256 (Clinical Pharmacology and Therapeutics, 2025).
Marks after values point to notes of the source that are not given here.

What was measured:
[1] = cited from earlier work
TNFα = conditions: in vitro; cited from earlier work
[2] = system: collagen-induced arthritis mouse model; conditions: cited from earlier work
[3] = SAD study: plasma pharmacokinetics; type: in vivo, human; conditions: for plasma concentrations: SAD 5 mg, below the LLOQ
Procedure, shortened: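 Healthy males aged 18–55 got single oral doses in six SAD cohorts (5–600 mg), 6 active and 2 placebo per cohort, all fasted. Plasma was drawn pre-dose and at 1, 2, 3, 4, 6, 8, 12, 18, 24, 36, 48, 60 and 72 h; 96 h only for dose levels 4–6. LC–MS/MS, LLOQ 2 ng/mL. Non-compartmental parameters; AUC excluded when extrapolation exceeded 30%.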

sTNFα = sTNFα (Homo sapiens, UniProt P01375); assay: sTNFα target occupancy, ex vivo zymosan stimulation of blood, ELISA; type: in vivo
Procedure, shortened: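 Blood came from the 400 and 600 mg single-dose cohorts (pre-dose and 3 h post-dose) and all multiple-dose cohorts (pre-dose Day 1; pre-dose and 3 h Day 14). It was stimulated ex vivo with zymosan. ELISA measured total and compound-occupied TNFα to derive percent occupancy and percent change from baseline, summarised descriptively by group and time point.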

Chain of sTNFα (P01375 77-233 limits assumed): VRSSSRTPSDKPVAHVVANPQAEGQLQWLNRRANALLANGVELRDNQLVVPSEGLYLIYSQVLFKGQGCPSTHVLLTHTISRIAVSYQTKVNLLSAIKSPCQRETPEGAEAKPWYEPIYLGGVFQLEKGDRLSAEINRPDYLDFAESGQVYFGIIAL

CN1C(=O)c2cccc(OC(F)F)c2[C@H]2C[C@@H]1c1nc3ccc(-c4cnc(C5(N)CCC5)nc4)cc3n12 [Balinatunfib]
bioavailability ([1]; across animal species): moderate to high
fraction unbound ([1]; preclinical studies): high
tissue distribution ([1]; preclinical studies): high
concentration leading to 90% occupancy of TNFα [OCC90] (TNFα): 16 nM
average free efficacious exposure in mice ([2]; collagen-induced arthritis mouse model): 24 nM
efficacy in collagen-induced arthritis mouse model ([2]; in vivo): antibody‐like efficacy
plasma concentrations [3]: < 0.002 µg/mL
plasma concentrations ([3]; listed as balinatunfib): In the SAD study, all doses were administered under fasted conditions. The PK parameters were not calculable for any participant receiving a single dose of 5 mg balinatunfib, as all concentrations were below the LLOQ (2 ng/mL).
C max, geometric mean ([3]; SAD 20 mg fasted): (5.12) [24] ng/mL
C max, mean ± SD ([3]; SAD 20 mg fasted): 0.00525 ± 0.00124 µg/mL
t last, median ([3]; SAD 20 mg fasted): 18.05 h
t max, median ([3]; SAD 20 mg fasted): 5.00 h
AUC (0 to infinity), mean ([3]; SAD 20 mg fasted, n = 1): 101 ^b ± NC ng·h/mL
t 1/2z, geometric mean ([3]; SAD 20 mg fasted, n = 5): (13.6) [48] h
t 1/2z, mean ([3]; SAD 20 mg fasted, n = 5): 15.0 ^c ± 7.21 h
AUC (0 to infinity), geometric mean ([3]; SAD 60 mg fasted): (409) [25] ng·h/mL
AUC (0 to infinity), mean ± SD ([3]; SAD 60 mg fasted): 420 ± 103 ng·h/mL
C max, geometric mean ([3]; SAD 60 mg fasted): (20.5) [24] ng/mL
C max, mean ± SD ([3]; SAD 60 mg fasted): 0.021 ± 0.00508 µg/mL
t 1/2z, geometric mean ([3]; SAD 60 mg fasted): (20.9) [28] h
t 1/2z, mean ± SD ([3]; SAD 60 mg fasted): 21.6 ± 6.14 h
t last, median ([3]; SAD 60 mg fasted): 48.00 h
t max, median ([3]; SAD 60 mg fasted): 2.50 h
AUC (0 to infinity), geometric mean ([3]; SAD 180 mg fasted): (2,330) [32] ng·h/mL
AUC (0 to infinity), mean ± SD ([3]; SAD 180 mg fasted): 2,450 ± 782 ng·h/mL
C max, geometric mean ([3]; SAD 180 mg fasted): (117) [36] ng/mL
C max, mean ± SD ([3]; SAD 180 mg fasted): 0.122 ± 0.0437 µg/mL
t 1/2z, geometric mean ([3]; SAD 180 mg fasted): (27.1) [17] h
t 1/2z, mean ± SD ([3]; SAD 180 mg fasted): 27.4 ± 4.74 h
t last, median ([3]; SAD 180 mg fasted): 96.21 h
t max, median ([3]; SAD 180 mg fasted): 2.50 h
AUC (0 to infinity), geometric mean ([3]; SAD 400 mg fasted): (4,220) [49] ng·h/mL
AUC (0 to infinity), mean ± SD ([3]; SAD 400 mg fasted): 4,580 ± 2,240 ng·h/mL
C max, geometric mean ([3]; SAD 400 mg fasted): (261) [49] ng/mL
C max, mean ± SD ([3]; SAD 400 mg fasted): 0.285 ± 0.139 µg/mL
t 1/2z, geometric mean ([3]; SAD 400 mg fasted): (24.0) [26] h
t 1/2z, mean ± SD ([3]; SAD 400 mg fasted): 24.7 ± 6.47 h
t last, median ([3]; SAD 400 mg fasted): 96.16 h
t max, median ([3]; SAD 400 mg fasted): 3.00 h
AUC (0 to infinity), geometric mean ([3]; SAD 600 mg fasted): (8,900) [37] ng·h/mL
AUC (0 to infinity), mean ± SD ([3]; SAD 600 mg fasted): 9,640 ± 3,540 ng·h/mL
C max, geometric mean ([3]; SAD 600 mg fasted): (483) [39] ng/mL
C max, mean ± SD ([3]; SAD 600 mg fasted): 0.525 ± 0.206 µg/mL
t 1/2z, geometric mean ([3]; SAD 600 mg fasted): (23.9) [22] h
t 1/2z, mean ± SD ([3]; SAD 600 mg fasted): 24.4 ± 5.43 h
t last, median ([3]; SAD 600 mg fasted): 96.01 h
t max, median ([3]; SAD 600 mg fasted): 3.00 h
sTNFα occupancy, mean (sTNFα; MAD 100 mg BID, D14 0 h): 103.1%
sTNFα occupancy, median (sTNFα; MAD 100 mg BID, D14 0 h): 104.0%
sTNFα occupancy, mean (sTNFα; MAD 100 mg BID, D14 3 h): 104.9%
sTNFα occupancy, median (sTNFα; MAD 100 mg BID, D14 3 h): 105.3%
sTNFα occupancy, mean (sTNFα; MAD 100 mg QD, D14 0 h): 95.0%
sTNFα occupancy, median (sTNFα; MAD 100 mg QD, D14 0 h): 96.8%
sTNFα occupancy, mean (sTNFα; MAD 100 mg QD, D14 3 h): 97.2%
sTNFα occupancy, median (sTNFα; MAD 100 mg QD, D14 3 h): 98.4%
sTNFα occupancy, mean (sTNFα; MAD 200 mg BID, D14 0 h): 101.1%
sTNFα occupancy, median (sTNFα; MAD 200 mg BID, D14 0 h): 101.8%
sTNFα occupancy, mean (sTNFα; MAD 200 mg BID, D14 3 h): 105.2%
sTNFα occupancy, median (sTNFα; MAD 200 mg BID, D14 3 h): 106.6%
sTNFα occupancy, mean (sTNFα; MAD 300 mg BID, D14 0 h): 101.3%
sTNFα occupancy, median (sTNFα; MAD 300 mg BID, D14 0 h): 101.8%
sTNFα occupancy, mean (sTNFα; MAD 300 mg BID, D14 3 h): 99.8%
sTNFα occupancy, median (sTNFα; MAD 300 mg BID, D14 3 h): 102.8%
sTNFα target occupancy (sTNFα; SAD 400 mg and 600 mg cohorts, 3 hours after dosing): ~ 100%
sTNFα occupancy, mean (sTNFα; SAD 400 mg, D1 3 h): 102.2%
sTNFα occupancy, median (sTNFα; SAD 400 mg, D1 3 h): 105.3%
sTNFα occupancy, mean (sTNFα; SAD 600 mg, D1 3 h): 109.3%
sTNFα occupancy, median (sTNFα; SAD 600 mg, D1 3 h): 109.2%
